The values below come from ChEMBL document CHEMBL4428078, “Discovery of S3-Truncated, C-6 Heteroaryl Substituted Aminothiazine β-Site APP Cleaving Enzyme-1 (BACE1) Inhibitors” (J Med Chem, 2016).

The IC50 is the concentration that inhibits the measured activity by half.

SMILES strings stand for the structures.

Data set [1] in a line: Metabolic stability in human liver microsomes assessed as compound remaining at 0.5 uM measured after 10 mins. The format is ADME, Microsome. The settings on record: read-out: Stability. Summed up:
(§1)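 Test compound at 0.5 µM incubated 10 min with mouse, rat or human liver microsomes. Read-out is percent of parent compound remaining.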
(In general: Liver microsomes are vesicles of endoplasmic reticulum, rich in cytochrome P450 enzymes.)

The nature of data set [2]: Metabolic stability in mouse liver microsomes assessed as compound remaining at 0.5 uM measured after 10 mins. The format is ADME, Microsome. Conditions: read-out: Stability. Summed up:
as §1

Data set [3] can be described thus: Metabolic stability in rat liver microsomes assessed as compound remaining at 0.5 uM measured after 10 mins. The settings on record: read-out: Stability. The format is ADME, Microsome. In a few lines: as §1
The next data set addresses Beta-secretase 1 (Homo sapiens, UniProt P56817). Description: Inhibition of BACE1 in human H4 cells expressing swedish mutant APP751 assessed as reduction in amyloid beta level measured after 19 hrs. Format: cell-based.

Chain of Beta-secretase 1 (P56817 whole entry): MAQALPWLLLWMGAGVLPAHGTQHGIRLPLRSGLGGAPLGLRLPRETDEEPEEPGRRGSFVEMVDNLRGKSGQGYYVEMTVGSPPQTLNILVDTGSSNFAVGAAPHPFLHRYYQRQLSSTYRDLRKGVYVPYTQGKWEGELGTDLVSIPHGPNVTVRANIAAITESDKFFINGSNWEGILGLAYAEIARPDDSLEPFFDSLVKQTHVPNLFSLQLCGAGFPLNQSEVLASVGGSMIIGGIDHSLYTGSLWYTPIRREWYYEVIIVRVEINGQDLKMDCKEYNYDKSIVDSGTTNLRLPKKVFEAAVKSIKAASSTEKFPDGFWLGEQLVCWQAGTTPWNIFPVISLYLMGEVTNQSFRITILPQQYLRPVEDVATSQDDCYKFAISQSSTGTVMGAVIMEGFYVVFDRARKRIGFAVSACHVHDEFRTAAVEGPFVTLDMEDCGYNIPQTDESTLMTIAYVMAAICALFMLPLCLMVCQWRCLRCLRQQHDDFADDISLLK

For `Cc1noc(C)c1[C@@H]1C[C@@](C)(c2sccc2Cl)N=C(N)S1`, the remaining at 10 min, 0.5 µM in data set [1] is 11%; in data set [2] it was 21%; in data set [3], 12%. Besides, the IC50 on Beta-secretase 1 is 300 nM.

Take `Cc1noc(C)c1[C@@H]1C[C@@](C)(c2ccc(F)cc2)N=C(N)S1`: the remaining at 10 min, 0.5 µM was determined as 73% in data set [1], 90% in data set [2] and 78% in data set [3]. For the same molecule, the half-maximal inhibitory concentration (IC50) at Beta-secretase 1 turned out to be 600 nM.

For `Cc1noc(C)c1[C@@H]1C[C@@](C)(c2ccccc2)N=C(N)S1`, the remaining at 10 min, 0.5 µM in data set [1] was determined as 86%; in data set [2], 78%; in data set [3] it was 81%. At Beta-secretase 1, the IC50 amounted to 480 nM.

For the molecule `CCc1noc(C)c1[C@@H]1C[C@@](C)(c2ccc(F)cc2F)N=C(N)S1`, the remaining at 10 min, 0.5 µM in data set [1] came out at 21%; in data set [2], 41%; in data set [3], 59%. In addition, the IC50 at Beta-secretase 1 amounted to 250 nM.

On to `Cc1onc(-c2ccccc2)c1[C@@H]1C[C@@](C)(c2ccc(F)cc2F)N=C(N)S1`, for which the remaining at 10 min, 0.5 µM was found to be 38% in data set [1], 12% in data set [2] and 13% in data set [3]. On Beta-secretase 1, the IC50 turned out to be 160 nM.

As to `Cc1onc(-c2ccc(F)cc2)c1[C@@H]1C[C@@](C)(c2ccc(F)cc2F)N=C(N)S1`, the remaining at 10 min, 0.5 µM in data set [1] came to 24%; in data set [2], 23%; in data set [3] it was 35%. For the same molecule, on Beta-secretase 1, the IC50 is 320 nM.

On to `Cc1noc(-c2ccccc2)c1[C@@H]1C[C@@](C)(c2ccc(F)cc2F)N=C(N)S1`, for which the remaining at 10 min, 0.5 µM in data set [1] worked out at 39%; in data set [2], 6%; in data set [3] it was 20%. For the same molecule, at Beta-secretase 1, the IC50 came out at 230 nM.

Regarding `Cc1onc(-c2cccnc2)c1[C@@H]1C[C@@](C)(c2ccc(F)cc2F)N=C(N)S1`, the remaining at 10 min, 0.5 µM in data set [1] came out at 17%; in data set [2], 6%; in data set [3], 5%. At Beta-secretase 1, the IC50 was 180 nM.
